# High-throughput results from PubChem BioAssay.
# Sampled rows, rich in hits. Any-hit rate of the full collection: about 4%.
# SIRT5 inh: SIRT5 desuccinylase inhibitors, primary screen, biochemical, fluorescence imaging, single point, set 5. NAD-dependent protein deacylase sirtuin-5, mitochondrial (Homo sapiens), Q9NXA8. Purified SirT5, succinyl-peptide AMC, trypsin-coupled fluorescence. inhibition, % at 15 µM. actives 1.1% (n = 330,000). AID 652115, 2013; in the data active means inhibition above about 15%; inconclusive means no clear call, values can overlap the other calls
# C2C12 statin: suppressors of statin myotoxicity in C2C12 myotubes, primary screen, cell-based, single point, plate reader. C2C12 myotubes + simvastatin, ATP luminescence, 48 h; scaled: DMSO 0, geranylgeraniol control 100. rescue of ATP level, % at 7.49 µM. AID 602340, 2012. actives 0.78% (n = 330,000);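 active means mean ATP rescue above about 67%, or every replicate alone reaching that limit, limit read from the data, passing the limit was not always enough; inconclusive means no clear call, values can overlap the other calls; inactive means mean under the limit and some replicate under it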;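 further: myotubes were challenged with 10 µM simvastatin during compound exposure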
# rRNA inh HTS: reduced GFP signal of wild-type E. coli, primary screen, bacterial rRNA inhibitor project, GFP/RFP fluorescence, OD600, single point; E. coli WT GFP vs humanized-ribosome RFP mutants, 24 h; active compounds read low; DMSO median 0, no signal -100; GFP signal change (wild-type ribosome), % (no concentration beside the values); actives 1.6% (n = 350,000);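 active means significant combined selectivity score with lowered wild-type GFP, culture density cut under 30%, mutant RFP and density less affected; inactive means any of these conditions unmet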
# FN deposit inh: inhibitors of fibronectin matrix deposition, primary screen, AH1F cells, Alexa488-fibronectin fluorescence, plate reader | AH1F fibroblasts, overnight | inhibition, % at 12.6 µM | actives 0.086% (n = 350,000) | AID 743247, 2014;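 active means mean inhibition across replicates of 30% or more, regardless of how many single replicates reach that level; inconclusive means mean under 30% yet at least half of replicates reach 30%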
#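 Material: AH1F fibroblast monolayer depositing Alexa488-labelled fibronectin into matrix | Input: 10000 AH1F cells/well | Medium: DMEM plus 2% serum, read in PBS | Reagent: Alexa488-fibronectin, 24 nM final in well | Compound dosing: One dose per compound, pinned | Schedule: 1 h adhesion, overnight exposure | Measured by: Fluorescence at 485 nm excitation, 525 nm emission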
# E-selectin induc: E-selectin induction in HUVECs, primary screen, imaging, HUVEC, immunofluorescence imaging, single point; AID 686992, 2013; activation, % at 7.58 µM; normalized: neutral wells 0, TNF-alpha wells 100; actives 0.37% (n = 260,000); P16581;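 active means mean E-selectin-positive cell signal at least 10% of the positive control, reached in at least 60% of replicates, without over 20% cell loss; inconclusive means no rule given, readout overlaps actives, possibly toxicity-flagged; inactive means the rest, including those meeting only one limit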
# Target sequence (P16581 whole entry, looked up): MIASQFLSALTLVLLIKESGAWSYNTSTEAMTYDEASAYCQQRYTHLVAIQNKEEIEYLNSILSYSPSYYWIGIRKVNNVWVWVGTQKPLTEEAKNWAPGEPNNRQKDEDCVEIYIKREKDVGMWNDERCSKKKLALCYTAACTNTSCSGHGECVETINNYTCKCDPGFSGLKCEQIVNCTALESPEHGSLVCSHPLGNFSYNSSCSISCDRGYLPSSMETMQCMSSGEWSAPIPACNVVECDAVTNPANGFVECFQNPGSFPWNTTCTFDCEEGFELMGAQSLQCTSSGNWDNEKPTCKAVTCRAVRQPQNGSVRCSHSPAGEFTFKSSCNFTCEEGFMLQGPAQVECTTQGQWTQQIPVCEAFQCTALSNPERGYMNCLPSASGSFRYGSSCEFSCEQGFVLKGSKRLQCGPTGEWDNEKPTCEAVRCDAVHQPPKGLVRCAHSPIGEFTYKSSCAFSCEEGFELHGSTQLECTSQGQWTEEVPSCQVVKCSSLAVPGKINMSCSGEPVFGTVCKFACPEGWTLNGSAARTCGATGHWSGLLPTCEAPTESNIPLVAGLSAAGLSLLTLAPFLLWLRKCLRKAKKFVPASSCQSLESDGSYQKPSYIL
#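 assay system = HUVEC, human umbilical vein endothelial cells | input = 3,000 HUVEC seeded per well | medium = EGM-2 growth medium on 0.1% gelatin-coated wells | dosing = one compound dose added by pin transfer | signal = immunofluorescence imaging | read-out basis = % PE-positive cells | control set = TNF-alpha, DMSO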
# FGF22 binding: binders of human FGF22 protein, primary screen, FGF22 synaptogenesis inhibitor project, biophysical, thermal shift, single point | actives 1.5% (n = 340,000) | Fibroblast growth factor 22 (Homo sapiens), Q9HCT0 | activity (Tm shift, normalised), % at 9.99 µM | recombinant FGF22 thermal shift, SYPRO orange fluorescence; percent of sucrose octasulfate shift, DMSO zero | AID 651658, 2012;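 active means mean Tm shift, scaled 0 neutral to 100 positive control, at about 1.3% or above, every replicate too, limit read from the data; inconclusive means no clear call, values can overlap the other calls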
# A number is an active result; . = inactive; ? = inconclusive; / = not tested or not shown.
SMILES,SIRT5 inh,C2C12 statin,rRNA inh HTS,FN deposit inh,E-selectin induc,FGF22 binding
CNc1cc(Cl)c2nonc2c1[N+](=O)[O-],.,/,.,49,/,.
CN(C)C(Cc1ccccc1)C(=O)c1ccccc1 (stereo not drawn),.,/,.,.,/,.
N#Cc1cccc(-c2ccc([C@@H]3[C@@H](CO)N4CCCCN(C(=O)Cc5ccccc5)C[C@@H]34)cc2)c1,.,/,.,/,.,.
C[C@]12CCC(=O)C=C1CCC1C2CC[C@@]2(C)C1CC[C@@H]2O (stereo partly drawn),.,.,.,.,.,.
Cc1ccc(S(=O)(=O)Oc2ccccc2C=C2C(=O)N(C)C(=O)N(C)C2=O)cc1,.,.,/,.,.,.
CC(C)N(C(=O)CCl)c1ccccc1,.,.,/,.,83,.
C=CCOC(=O)C1=C(C)OC(N)=C(C#N)C12C(=O)N(CN1CCOCC1)c1ccccc12 (stereo not drawn),/,111,/,.,/,/
CN1C(=O)C(=Cc2ccccc2OCc2ccc(Cl)cc2)C(=O)N(C)C1=O,112,/,.,.,.,.
CC(=O)O[C@H]1C[C@@H]2OC3C=C(C)CCC3(C)[C@@]1(C)[C@@]21CO1 (stereo partly drawn),.,/,.,.,/,.
Cc1ccc(N2Cc3ccccc3C2=N)cc1[N+](=O)[O-],26,/,.,.,/,.
COc1cccc(CC(=O)N(C)C2CCCN(Cc3ccccc3F)C2)c1 (stereo not drawn),18,.,.,.,/,.
CCOC(=O)C1=C(C)OC(N)=C(C#N)C12C(=O)N(C)c1ccccc12 (stereo not drawn),/,.,/,/,/,/
NS(=O)(=O)OC(CCc1ccccc1)C(Cl)(Cl)Cl (stereo not drawn),.,.,.,.,.,45
COC(=O)[C@H]1N[C@H]2c3ccc(C4=CCCC4)c(=O)n3C[C@H]2[C@@H]1CO,.,.,.,/,.,.
CSCCC(NC(=O)CCC(=O)OC1CC[C@H]2[C@@H]3CC[C@H]4CC(=O)CC[C@]4(C)[C@H]3CC[C@]12C)C(=O)O (stereo partly drawn),.,.,-24,.,.,.
CC(C)c1oc(=O)cc2c1[C@@H](O)[C@H]1OC(=O)[C@@]3(C)C[C@@H](O)[C@@H](O)[C@@]2(C)C13 (stereo partly drawn),.,96,.,.,.,.
COC(=O)[C@@H]1[C@@H](CO)[C@@H]2Cn3c(ccc(C4=CCCCC4)c3=O)[C@H]1N2C(=O)NC(C)C,.,.,.,/,.,.
COC(=O)C1=C(C(=O)OC)SC2(S1)C(C(=O)OC)=C(C(=O)OC)Sc1c2ssc1=O,/,/,-23,/,.,.
CCOC(=O)[C@@H]1[C@@H]2NC(=S)N(C)[C@@]1(C)Oc1ccccc12,.,/,/,/,/,.
CC(=O)c1ccc2c(c1)C1C(Cl)C(Sc3ccccc3[N+](=O)[O-])CC1C(c1ccccc1)N2 (stereo not drawn),/,/,/,.,/,/
COc1ccc(-n2c(-c3ccccc3Br)nc3ccccc3c2=O)cc1,35,.,.,.,.,.
COc1ccc(Oc2cc(NC(=O)c3nn(C)cc3[N+](=O)[O-])cc([N+](=O)[O-])c2)cc1,.,97,.,/,/,.
C[C@]12C=CC(=O)C=C1CC[C@@H]1[C@@H]2CC[C@]2(C)C(=O)CC[C@@H]12,.,.,-23,/,/,.
O=C(Cc1ccccc1)N1CCCCN2[C@H](CO)[C@H](c3ccc(C#CC4(O)CCCC4)cc3)[C@@H]2C1,.,/,.,/,.,.
CCC(=O)OC1CCC2C3CCC4CC(=O)C=CC4(C)C3CCC12C (stereo not drawn),.,.,/,.,.,.
SMILES,SIRT5 inh,C2C12 statin,rRNA inh HTS,FN deposit inh,E-selectin induc,FGF22 binding
CC(C)NC(=O)N1C[C@@H]2C(c3ccc(Br)cc3)[C@H](C1)N2CC1CC1 (stereo partly drawn),/,/,.,.,/,/
CC12C=CC(=O)C=C1CCC1C2C(=O)CC2(C)C(=O)CCC12 (stereo not drawn),.,.,.,.,.,.
COc1cccc(-c2ccc([C@@H]3[C@@H](CO)N4CCCCN(C(=O)Cc5ccncc5)C[C@H]34)cc2)c1,.,/,.,.,.,.
CC(=O)c1ccc2c(c1)C1C(Cl)C(Sc3ccccc3[N+](=O)[O-])CC1C(c1ccccc1[N+](=O)[O-])N2 (stereo not drawn),/,81,/,.,/,/
N#Cc1cccc(-c2ccc([C@H]3[C@H]4CN(C(=O)Cc5ccncc5)CCCCN4[C@H]3CO)cc2)c1,.,/,.,/,.,.
O=C(Cc1ccncc1)N1CCCCN2[C@@H](CO)[C@@H](c3ccc(C#CC4(O)CCCC4)cc3)[C@@H]2C1,.,/,.,/,.,.
Cc1cc([N+](=O)[O-])c(Cl)cc1NC(=O)C(C)C,/,/,/,.,/,/
CCOc1ccc(-n2c(CC)nc3ccccc3c2=O)cc1,.,131,.,.,.,.
C#CCNc1ccncc1S(=O)(=O)NC(=O)NC(C)C,/,128,/,/,/,/
CCOC(=O)[C@@H]1[C@@H]2NC(=S)N(C)[C@@]1(COCc1ccc(OC)cc1)Oc1ccccc12,.,/,/,/,/,.
NC(=O)OCCCc1ccccc1,.,.,.,.,.,.
C[C@]12CCC(=O)C=C1CC[C@@H]1C2[C@H](O)C[C@]2(C)C(=O)CCC12 (stereo partly drawn),.,.,-26,.,.,.
CC(=O)OC1CC2OC3C=C(C)CCC3(C)C1(C)C21CO1 (stereo not drawn),/,210,/,/,/,.
OCCNCCc1c[nH]c2ccc(OCc3ccccc3)cc12,20,.,.,.,.,.
O=C(Cc1cccnc1)N1CCCCN2[C@@H](CO)[C@@H](c3ccc(C#CC4CC4)cc3)[C@@H]2C1,.,/,/,/,/,.
COC(=O)[C@@H]1[C@@H](CO)[C@@H]2Cn3c(ccc(-c4ccccc4F)c3=O)[C@H]1N2Cc1ccncc1,.,.,.,/,.,.
COc1ccc(C(CC(=O)c2ccc3c(c2)OCO3)c2c(O)c3ccccc3oc2=O)cc1OC (stereo not drawn),.,.,-30,.,.,.
CCCCC(=O)N/N=C/c1c(O)n(Cc2ccc(F)cc2)c(=O)[nH]c1=O,.,/,-27,.,?,.
